Data as given in ChEMBL document CHEMBL2163187, “Neomaclafungins A-I: oligomycin-class macrolides from a marine-derived actinomycete” (2012).
Values after ≈ are worked out from the molar mass of the structure shown.

System: Trichophyton mentagrophytes
Assay: Antifungal activity against Trichophyton mentagrophytes ATCC 9533
Type: functional
Method in brief: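 Microbial assay against Trichophyton mentagrophytes ATCC 9533. Compounds were tested at concentrations from 10 μg/mL to 10 ng/mL.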

CC[C@@H](O)C[C@@H]1O[C@@]2(CC[C@@H]1C)C[C@@H]1OC(=O)/C=C/[C@H](C)[C@@H](O)[C@@H](C)[C@H](O)C[C@H](OC)C[C@H](O)[C@H](C)[C@H](O)CC/C=C/C=C/[C@H](CC)CC[C@H](O2)[C@H]1CCCO
MIC: 1 µg/mL (≈ 1.26 µM)

CCCC[C@H]1[C@@H]2C[C@@]3(CC[C@H](C)[C@H](C[C@@H](C)O)O3)O[C@H]1CC[C@@H](CC)/C=C/C=C/CC[C@@H](O)[C@@H](C)[C@@H](O)C[C@@H](OC)C[C@@H](O)[C@H](C)[C@H](O)[C@@H](C)/C=C/C(=O)O2
MIC: 3 µg/mL (≈ 3.85 µM)

CCC[C@H]1[C@@H]2C[C@@]3(CC[C@H](C)[C@H](C[C@@H](C)O)O3)O[C@H]1CC[C@@H](CC)/C=C/C=C/CC[C@@H](O)[C@@H](C)[C@@H](O)C[C@@H](OC)C[C@@H](O)[C@H](C)[C@H](O)[C@@H](C)/C=C/C(=O)O2
MIC: 3 µg/mL (≈ 3.92 µM)

CC[C@H]1/C=C/C=C/CC[C@@H](O)[C@@H](C)[C@@H](O)C[C@@H](OC)C[C@@H](O)[C@H](C)[C@H](O)[C@@H](C)/C=C/C(=O)O[C@H]2C[C@@]3(CC[C@H](C)[C@H](C[C@@H](C)O)O3)O[C@@H](CC1)[C@H]2CCCO [NEOMACLAFUNGIN A]
MIC: 3 µg/mL (≈ 3.84 µM)

CC[C@H]1/C=C/C=C/CC[C@@H](O)[C@@H](C)[C@@H](O)C[C@@H](OC)C[C@@H](O)[C@H](C)[C@H](O)[C@@H](C)/C=C/C(=O)O[C@H]2C[C@@]3(CC[C@H](C)[C@H](C[C@@H](C)O)O3)O[C@@H](CC1)[C@H]2CC
MIC: 1 µg/mL (≈ 1.33 µM)

CC[C@@H](O)C[C@@H]1O[C@@]2(CC[C@@H]1C)C[C@@H]1OC(=O)/C=C/[C@H](C)[C@@H](O)[C@@H](C)[C@H](O)C[C@H](OC)C[C@H](O)[C@H](C)[C@H](O)CC/C=C/C=C/[C@H](CC)CC[C@H](O2)[C@H]1CCC(C)O (stereo not given in full)
MIC: 1 µg/mL (≈ 1.24 µM)

CCC[C@H]1[C@@H]2C[C@@]3(CC[C@H](C)[C@H](C[C@H](O)CC)O3)O[C@H]1CC[C@@H](CC)/C=C/C=C/CC[C@@H](O)[C@@H](C)[C@@H](O)C[C@@H](OC)C[C@@H](O)[C@H](C)[C@H](O)[C@@H](C)/C=C/C(=O)O2
MIC: 3 µg/mL (≈ 3.85 µM)

CCCCC[C@H]1[C@@H]2C[C@@]3(CC[C@H](C)[C@H](C[C@@H](C)O)O3)O[C@H]1CC[C@@H](CC)/C=C/C=C/CC[C@@H](O)[C@@H](C)[C@@H](O)C[C@@H](OC)C[C@@H](O)[C@H](C)[C@H](O)[C@@H](C)/C=C/C(=O)O2
MIC: 3 µg/mL (≈ 3.78 µM)

CC[C@@H]1/C=C/C=C/C[C@H](C)[C@H](O)[C@](C)(O)C(=O)[C@H](C)[C@@H](O)[C@H](C)C(=O)[C@H](C)[C@@H](O)[C@H](C)/C=C/C(=O)O[C@H]2[C@@H](C)[C@@H](CC1)O[C@@]1(CC[C@@H](C)[C@@H](C[C@H](C)O)O1)[C@@H]2C [OLIGOMYCIN A]
MIC: 10 µg/mL (≈ 12.6 µM)

CC[C@H]1/C=C/C=C/CC[C@@H](O)[C@@H](C)[C@@H](O)C[C@@H](OC)C[C@@H](O)[C@H](C)[C@H](O)[C@@H](C)/C=C/C(=O)O[C@H]2C[C@@]3(CC[C@H](C)[C@H](C[C@@H](C)O)O3)O[C@@H](CC1)[C@H]2CCC(C)O (stereo not given in full)
MIC: 3 µg/mL (≈ 3.77 µM)
